Columns and labels:
[1] = target: T1, Phenylethanolamine N-methyltransferase (Bos taurus, UniProt P10938); assay: Inhibition of Phenylethanolamine N-methyl-transferase (PNMT)
T1 sequence (P10938 whole entry): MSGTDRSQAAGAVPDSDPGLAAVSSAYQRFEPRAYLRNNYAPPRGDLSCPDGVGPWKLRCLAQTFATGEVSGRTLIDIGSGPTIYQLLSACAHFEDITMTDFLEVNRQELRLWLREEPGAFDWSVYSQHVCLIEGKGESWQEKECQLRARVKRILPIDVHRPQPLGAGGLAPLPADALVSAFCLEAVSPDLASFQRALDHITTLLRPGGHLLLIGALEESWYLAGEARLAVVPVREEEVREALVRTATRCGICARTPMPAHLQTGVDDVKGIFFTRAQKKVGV
Method in brief: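 Bovine adrenal PNMT, purified through isoelectric precipitation. Radiochemical assay in phosphate buffer pH 8.0 with unlabeled AdoMet plus [methyl-3H]AdoMet, with phenylethanolamine as the variable substrate. Incubated 30 min at 37 °C, then quenched with borate pH 10.0. Product extracted into toluene–isoamyl alcohol (7:3) and scintillation counted. Duplicates at three inhibitor concentrations over a 5-fold range. Ki from hyperbolic fit; mode checked by 1/V vs 1/S plots.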

[2] = target: T2, Adrenergic receptor alpha-2 (Rattus norvegicus, UniProt P22086+P19328+P22909); assay: Inhibition of [3H]clonidine binding to Alpha-2 adrenergic receptor; assay type: protein assay
T2 sequence (P22086 whole entry): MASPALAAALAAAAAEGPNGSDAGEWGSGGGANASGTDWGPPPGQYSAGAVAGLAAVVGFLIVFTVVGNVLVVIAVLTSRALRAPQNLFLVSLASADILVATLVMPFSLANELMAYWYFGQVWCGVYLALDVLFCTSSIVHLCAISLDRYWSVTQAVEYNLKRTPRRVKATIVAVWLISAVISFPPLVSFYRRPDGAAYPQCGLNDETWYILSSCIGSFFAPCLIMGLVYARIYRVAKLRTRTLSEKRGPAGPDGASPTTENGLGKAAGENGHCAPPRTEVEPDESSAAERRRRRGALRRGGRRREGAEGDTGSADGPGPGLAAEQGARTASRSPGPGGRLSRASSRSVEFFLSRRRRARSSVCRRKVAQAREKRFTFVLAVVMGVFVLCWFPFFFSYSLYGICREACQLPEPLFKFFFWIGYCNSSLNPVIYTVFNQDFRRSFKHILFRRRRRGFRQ
T2 sequence (P19328 whole entry): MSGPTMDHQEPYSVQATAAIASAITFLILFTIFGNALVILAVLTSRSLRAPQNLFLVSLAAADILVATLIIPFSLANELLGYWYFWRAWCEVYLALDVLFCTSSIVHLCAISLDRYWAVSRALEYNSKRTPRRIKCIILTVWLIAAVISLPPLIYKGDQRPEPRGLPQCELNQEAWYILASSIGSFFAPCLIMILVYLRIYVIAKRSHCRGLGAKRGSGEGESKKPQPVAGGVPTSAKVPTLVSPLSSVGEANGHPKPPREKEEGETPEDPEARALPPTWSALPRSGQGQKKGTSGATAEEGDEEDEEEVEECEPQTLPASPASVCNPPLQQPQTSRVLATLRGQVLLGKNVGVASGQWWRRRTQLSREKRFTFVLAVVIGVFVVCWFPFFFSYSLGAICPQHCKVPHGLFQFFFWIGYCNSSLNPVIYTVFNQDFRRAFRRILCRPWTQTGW
T2 sequence (P22909 whole entry): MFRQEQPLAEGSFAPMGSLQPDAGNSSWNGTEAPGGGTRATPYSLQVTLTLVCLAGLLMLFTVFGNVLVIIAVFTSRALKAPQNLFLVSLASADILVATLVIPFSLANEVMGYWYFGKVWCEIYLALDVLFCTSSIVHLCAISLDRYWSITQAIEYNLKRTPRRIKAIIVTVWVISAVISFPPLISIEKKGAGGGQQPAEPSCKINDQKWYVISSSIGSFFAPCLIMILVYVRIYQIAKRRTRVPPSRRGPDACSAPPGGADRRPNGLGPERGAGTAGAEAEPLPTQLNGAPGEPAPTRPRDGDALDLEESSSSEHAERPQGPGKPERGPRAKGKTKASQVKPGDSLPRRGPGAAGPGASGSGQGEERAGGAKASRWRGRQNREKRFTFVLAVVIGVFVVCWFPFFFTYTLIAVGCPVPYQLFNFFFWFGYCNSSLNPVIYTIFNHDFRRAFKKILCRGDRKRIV
Method in brief: (§1)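 Cortex from male Sprague-Dawley rats, homogenized and washed three times by centrifugation (50000g) in 50 mM Tris·HCl pH 7.7. Incubated with 4.0 nM (final) [3H]clonidine for 30 min at 25 °C. Bound ligand collected by rapid filtration and counted. Nonspecific binding defined with 2 µM phentolamine. Quadruplicates at 5 inhibitor concentrations over a 16-fold range.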

[3] = Selectivity was expressed as the ratio is Ki of alpha 2-Adrenoceptor to tht of PNMT
[4] = Dissociation constant was determined; assay type: physicochemical
[5] = target: T2, Adrenergic receptor alpha-2; assay: Ability to inhibit binding of [3H]clonidine at the Alpha-2 adrenergic receptor; assay type: protein assay; method in brief: as §1
[6] = Selectivity was expressed as the ratio is Ki of alpha 2-Adrenoceptor to that of PNMT

SMILES | Ki [1] [µM] | Ki [2] [µM] | Selectivity ratio [3] | pKa [4] | Ki [5] [µM] | Selectivity ratio [6]
CS(=O)(=O)N(c1ccc2c(c1)CNCC2)S(C)(=O)=O | 4500 | 190 | 0.042 | – | – | –
CS(=O)(=O)Nc1ccc2c(c1)CNCC2 | 48 | 11 | 0.23 | 9 | – | –
Clc1ccc2c(c1Cl)CNCC2 | 0.2 | – | – | – | […] | –
COc1ccc2c3c(ccc2c1)CCNC3 | 1.4 | 0.84 | 0.6 | – | – | –
NCc1cccc2cc(O)ccc12 | 8.4 | 2.1 | 0.25 | 10 | – | –
CNS(=O)(=O)c1ccc2c(c1)CNCC2 | 4.6 | 130 | 28 | 11.4 | – | –
NCc1cccc2ccccc12 | 4.7 | 1.6 | 0.34 | – | – | –
O=S(=O)(Nc1ccc(Cl)cc1)c1ccc2c(c1)CNCC2 | 2.6 | 6.3 | 2.4 | 7.8 | – | –
Oc1ccc2c(c1)CNCC2 | – | 2.2 | – | 10 | – | 0.85
CS(=O)(=O)NCc1ccc2c(c1)CNCC2 | 330 | 18 | 0.055 | 11.9 | – | –
Oc1ccc2c3c(ccc2c1)CCNC3 | 0.98 | 0.078 | 0.08 | 10 | – | –
COc1ccc2c(CN)cccc2c1 | 15 | 4.6 | 0.31 | – | – | –

Reference: ChEMBL document CHEMBL1130314, “Examination of the role of the acidic hydrogen in imparting selectivity of 7-(aminosulfonyl)-1,2,3,4-tetrahydroisoquinoline (SK&F 29661) toward inhibition of phenylethanolamine N-methyltransferase vs the alpha 2-adrenoceptor” (J Med Chem, 1997)
